Assay results taken from ChEMBL document CHEMBL5532647, “Design, synthesis, ADME and biological evaluation of benzylpiperidine and benzylpiperazine derivatives as novel reversible monoacylglycerol lipase (MAGL) inhibitors” (Eur J Med Chem, 2024).
In brackets after ≈: the same amount, converted by molar mass. Activity calls are given as the source filed them. The rule behind the calls is not given here.

What was measured:
[1] = target: T1, Monoglyceride lipase (Homo sapiens, UniProt Q99685); experiment: Inhibition of human recombinant MAGL using 4-nitrophenylacetate as substrate incubated for 30 mins by microplate reader analysis
T1 sequence (Q99685 whole entry): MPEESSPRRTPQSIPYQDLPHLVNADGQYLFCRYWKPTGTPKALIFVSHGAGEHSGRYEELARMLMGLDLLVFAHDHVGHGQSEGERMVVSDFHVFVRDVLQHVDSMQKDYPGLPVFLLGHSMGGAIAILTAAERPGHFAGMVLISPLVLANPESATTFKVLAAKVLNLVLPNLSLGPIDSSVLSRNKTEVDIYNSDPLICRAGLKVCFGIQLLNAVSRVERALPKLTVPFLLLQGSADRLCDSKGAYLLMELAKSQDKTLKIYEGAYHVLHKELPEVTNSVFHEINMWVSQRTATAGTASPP

[2] = Metabolic stability in human liver microsome in presence of NADPH-regenerating system by UV/LC-MS analysis; format: ADME; settings: microsomes
How it was run: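 Compound incubated 1 h at 37 °C with human liver microsomes (0.2 mg/mL) and an NADPH-regenerating system (NADPH 0.2 mM, NADP+ 1 mM, glucose-6-phosphate 4 mM, G6PDH 4 unit/mL, MgCl2 48 mM) in 25 mM phosphate buffer pH 7.4. Quenched with acetonitrile, then centrifuged. Parent and metabolites measured by UV/LC-MS. Percent unmetabolized obtained against reference solutions; three independent experiments.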

[3] = Apparent permeability of the compound by PAMPA method; format: ADME
How it was run: (§1)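 Donor solution made from 1 mM DMSO stock diluted in 25 mM phosphate buffer pH 7.4 to 500 μM final. Filter coated with 1% (w/v) phosphatidylcholine in dodecane. Acceptor was 1:1 v/v DMSO/phosphate buffer. Sandwich incubated 5 h at room temperature. Compound in donor and acceptor wells quantified by UV/LC-MS.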

[4] = Thermodynamic aqueous solubility of the compound by LC-MS/MS analysis; format: physicochemical; settings: read-out: Therm_solubility
How it was run: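 Solid compound (1 mg) shaken overnight in 1 mL distilled water at room temperature. Suspension passed through a 0.45 μm nylon filter. Dissolved compound quantified in triplicate by UV/LC-MS or LC-MS/MS against a calibration curve of compound in methanol.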

[5] = Stability in human plasma measured after 24 hrs by UV/LC-MS analysis; format: ADME, cell-free; settings: read-out: Stability
How it was run: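 Compound (2 mM) incubated at 37 °C in pooled human plasma (55.7 mg protein/mL) with HEPES 25 mM, NaCl 140 mM, pH 7.4. Samples taken at 0–24 h and precipitated with cold acetonitrile. After centrifugation, supernatant analysed by UV/LC-MS. Three independent experiments.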

[6] = Permeability of the compound assessed as membrane retention rate by PAMPA method; format: ADME; how it was run: as §1
[7] = target: T2, Monoglyceride lipase (Mus musculus) (UniProt O35678); experiment: Displacement of TAMRA-FP from mouse brain MAGL at 1 uM incubated with compound for 5 mins followed by ABPP assay; format: tissue-based
T2 sequence (whole entry): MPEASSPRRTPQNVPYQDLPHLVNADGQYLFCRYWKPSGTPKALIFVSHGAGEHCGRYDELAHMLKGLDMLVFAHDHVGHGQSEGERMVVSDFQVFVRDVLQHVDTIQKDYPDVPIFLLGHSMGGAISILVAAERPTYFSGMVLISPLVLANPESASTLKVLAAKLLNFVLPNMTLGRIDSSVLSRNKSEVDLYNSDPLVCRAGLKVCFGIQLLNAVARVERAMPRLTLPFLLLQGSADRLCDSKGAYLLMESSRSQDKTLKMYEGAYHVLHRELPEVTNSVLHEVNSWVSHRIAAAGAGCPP

[8] = target: T3, Monoacylglycerol lipase ABHD6 (Mus musculus) (UniProt Q8R2Y0); experiment: Displacement of TAMRA-FP from mouse brain ABHD6 at 10 uM incubated with compound for 5 mins followed by ABPP assay; format: tissue-based
T3 sequence (whole entry): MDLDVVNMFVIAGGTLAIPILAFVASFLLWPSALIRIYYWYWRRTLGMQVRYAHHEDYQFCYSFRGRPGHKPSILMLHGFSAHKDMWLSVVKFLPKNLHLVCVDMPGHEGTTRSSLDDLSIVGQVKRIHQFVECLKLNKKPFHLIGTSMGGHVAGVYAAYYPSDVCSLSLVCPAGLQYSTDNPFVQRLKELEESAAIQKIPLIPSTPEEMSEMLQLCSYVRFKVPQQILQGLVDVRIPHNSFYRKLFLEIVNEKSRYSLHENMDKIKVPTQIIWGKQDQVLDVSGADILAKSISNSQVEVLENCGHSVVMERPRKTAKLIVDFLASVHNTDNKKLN
How it was run: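 Mouse brain membranes (2 mg/mL final, in PBS) preincubated 25 min at 25 °C with test compound (10 μM final) or DMSO vehicle. Controls: JZL-184, URB597 4 μM, WWL70 10 μM, THL, MAFP 5 μM. TAMRA-FP 125 nM final added for 5 min at 25 °C. Reaction stopped with Laemmli buffer, 3 min at 25 °C then 10 min at 90 °C. Separation by 10% SDS-PAGE, fluorescence scanning, three independent experiments.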

Row | Structure (SMILES) | IC50 [1] | also measured
1 | O=C(Nc1ccc(O)cc1C(=O)N1CCC(Cc2cccc(Sc3cc(C(F)(F)F)ccn3)c2)CC1)c1ccccc1 | 112 nM | –
2 | COc1ccc(Sc2cc(C(F)(F)F)ccn2)cc1CC1CCN(C(=O)c2cccc(O)c2)CC1 | 49.1 nM | –
3 | O=C(c1cccc(O)c1)N1CCC(Cc2cccc(Sc3cccc(C(F)(F)F)n3)c2)CC1 | 13.2 nM | –
4 | O=C(c1ccc(Sc2cccc(C(F)(F)F)c2)cc1)C1CCN(C(=O)c2cc(O)ccc2F)CC1 | – | Stability [2]: 90.71%; Papp [3]: 1.83 ×10⁻⁶ cm/s; solubility thermodynamic [4]: 0.129 ng/mL (≈ 0.256 nM); remaining at 24 h [5]: > 99%; R% [6]: 47%
5 | O=C(c1cc(O)cc(Sc2ccccc2)c1)N1CCC(Cc2cccc(Sc3cc(C(F)(F)F)ccn3)c2)CC1 | 44.8 nM | –
6 | COc1ccc(CC2CCN(C(=O)c3cccc(O)c3)CC2)cc1Sc1cc(C(F)(F)F)ccn1 | 14.4 nM | –
7 | O=C(c1ccc(Sc2ccccc2)c(O)c1)N1CCC(Cc2cccc(Sc3cc(C(F)(F)F)ccn3)c2)CC1 | 242 nM | –
8 | O=C(c1cccc(O)c1)N1CCC(Cc2cccc(Sc3ncccc3C(F)(F)F)c2)CC1 | 7.1 nM | –
9 | O=C(c1cc(O)ccc1Sc1ccccc1)N1CCC(Cc2cccc(Sc3cc(C(F)(F)F)ccn3)c2)CC1 | 32.3 nM | –
10 | O=C(Oc1ccc([N+](=O)[O-])cc1)N1CCC(C(O)(c2ccc3c(c2)OCO3)c2ccc3c(c2)OCO3)CC1 | – | Activity [7]: Active
11 | CN(Cc1cccc(-c2ccncc2)c1)C(=O)Oc1ccc(-c2ccc(C(N)=O)cc2)cc1 | – | Activity [8]: Active
12 | O=C(Nc1cc(O)cc(C(=O)N2CCC(Cc3cccc(Sc4cc(C(F)(F)F)ccn4)c3)CC2)c1)c1ccccc1 | 149 nM | –
13 | O=C(c1cccc(O)c1)N1CCC(Cc2cc(Sc3cc(C(F)(F)F)ccn3)ccc2O)CC1 | 20.8 nM | –
14 | O=C(Nc1ccc(C(=O)N2CCC(Cc3cccc(Sc4cc(C(F)(F)F)ccn4)c3)CC2)cc1O)c1ccccc1 | > 1000 nM | –
15 | O=C(c1cccc(O)c1)N1CCC(Cc2cc(Sc3cc(C(F)(F)F)ccn3)ccc2F)CC1 | 22.5 nM | –
16 | O=C(c1cccc(O)c1)N1CCC(Cc2ccc(O)c(Sc3cc(C(F)(F)F)ccn3)c2)CC1 | 61.2 nM | –
17 | O=C(c1cccc(O)c1)N1CCC(Cc2cccc(Sc3ccc(C(F)(F)F)cn3)c2)CC1 | 40.4 nM | –
